Experiments:
[1] = species: Homo sapiens; assay: Selectivity index, ratio of IC50 for human CYP11B1 to IC50 human CYP11B2
[2] = molecular target: T1, Aromatase (Homo sapiens, UniProt P11511); assay: Inhibition of CYP19 in human placental microsomes using [1beta-3H]androstenedione substrate; set-up: species or system Placenta
T1 sequence (P11511 whole entry): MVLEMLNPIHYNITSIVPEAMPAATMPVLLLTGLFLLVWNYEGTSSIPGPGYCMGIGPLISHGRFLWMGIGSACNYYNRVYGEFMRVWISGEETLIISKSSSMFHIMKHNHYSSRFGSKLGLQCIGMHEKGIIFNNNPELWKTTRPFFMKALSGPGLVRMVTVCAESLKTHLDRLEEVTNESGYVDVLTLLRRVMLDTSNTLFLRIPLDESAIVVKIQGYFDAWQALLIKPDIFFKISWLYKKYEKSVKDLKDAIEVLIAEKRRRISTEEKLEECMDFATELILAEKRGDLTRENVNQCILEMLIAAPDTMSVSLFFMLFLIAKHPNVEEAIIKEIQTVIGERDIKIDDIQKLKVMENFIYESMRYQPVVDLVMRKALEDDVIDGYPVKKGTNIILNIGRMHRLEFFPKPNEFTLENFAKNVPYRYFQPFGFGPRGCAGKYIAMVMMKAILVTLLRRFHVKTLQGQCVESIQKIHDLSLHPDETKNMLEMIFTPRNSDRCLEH

[3] = molecular target: T2, Steroid 17-alpha-hydroxylase/17,20 lyase (Homo sapiens, UniProt P05093); assay: Inhibition of human CYP17 expressed in Escherichia coli coexpressing human CYP17 and NADPH-P450 reductase
T2 sequence (P05093 whole entry): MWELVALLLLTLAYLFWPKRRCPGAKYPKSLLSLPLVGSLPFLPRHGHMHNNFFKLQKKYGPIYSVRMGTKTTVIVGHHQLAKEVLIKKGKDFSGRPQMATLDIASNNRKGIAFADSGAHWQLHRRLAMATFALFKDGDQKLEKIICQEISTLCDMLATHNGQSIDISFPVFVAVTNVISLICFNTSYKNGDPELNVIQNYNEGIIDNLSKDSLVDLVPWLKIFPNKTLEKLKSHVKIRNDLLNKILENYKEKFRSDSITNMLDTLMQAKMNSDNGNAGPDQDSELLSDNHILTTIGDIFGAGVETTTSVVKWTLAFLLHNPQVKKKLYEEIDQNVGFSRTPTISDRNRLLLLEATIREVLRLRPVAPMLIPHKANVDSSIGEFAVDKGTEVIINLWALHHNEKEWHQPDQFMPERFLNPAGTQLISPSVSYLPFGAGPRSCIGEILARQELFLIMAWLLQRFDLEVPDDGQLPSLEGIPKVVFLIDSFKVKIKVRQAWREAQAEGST

[4] = molecular target: T3, Cytochrome P450 11B2, mitochondrial (Homo sapiens, UniProt P19099); assay: Inhibition of human CYP11B2 expressed in V79 MZh cells using [14C]-deoxycorticosterone substrate incubated for 6 hrs by HPTLC method; assay type: cell-based, V79MZh
T3 sequence (P19099 whole entry): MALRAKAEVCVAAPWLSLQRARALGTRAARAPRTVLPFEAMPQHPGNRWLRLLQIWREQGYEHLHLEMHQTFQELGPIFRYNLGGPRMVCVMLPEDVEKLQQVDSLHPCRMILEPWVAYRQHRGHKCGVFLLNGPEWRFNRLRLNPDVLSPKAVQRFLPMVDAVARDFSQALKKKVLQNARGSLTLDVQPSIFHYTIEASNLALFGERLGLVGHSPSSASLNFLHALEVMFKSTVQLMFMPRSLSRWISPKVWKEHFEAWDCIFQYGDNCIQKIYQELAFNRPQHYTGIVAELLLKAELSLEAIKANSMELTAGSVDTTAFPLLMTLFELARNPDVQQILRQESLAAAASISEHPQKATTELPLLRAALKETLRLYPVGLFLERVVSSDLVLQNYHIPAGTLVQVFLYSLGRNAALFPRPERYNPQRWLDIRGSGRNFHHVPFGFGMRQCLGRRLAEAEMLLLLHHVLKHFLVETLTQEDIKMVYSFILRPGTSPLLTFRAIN
How it was run: (§1)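 V79 MZh cells expressing human CYP11B1 or CYP11B2 were incubated 6 h with [¹⁴C]-deoxycorticosterone and inhibitor at various concentrations. Steroids were extracted with ethyl acetate, separated by HPTLC and quantified by phosphoimager.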

[5] = Half life in human hepatic microsomes at 1 uM in presence of NADPH system by LC-MS/MS method; assay type: ADME, Microsome; conditions: liver microsomes
How it was run: (§2)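 Pooled mixed-gender human liver microsomes at 0.5 mg/mL final protein in potassium phosphate–MgCl₂ buffer (100 mM, pH 7.4). Compound at 1 μM final with NADPH system, 37 °C. Samples at 2, 5, 15, 30 and 45 min, quenched with acetonitrile, vortexed, centrifuged, and supernatant analysed by LC–MS/MS.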

[6] = Intrinsic clearance in human hepatic microsomes at 1 uM in presence of NADPH system by LC-MS/MS method; assay type: ADME; conditions: liver microsomes, read-out: CLH; how it was run: as §2
[7] = Stability in human hepatic microsomes assessed as unchanged compound level at 1 uM after 120 mins in presence of NADPH system by LC-MS/MS method; assay type: ADME, Microsome; conditions: liver microsomes, read-out: Stability
[8] = molecular target: T4, Cytochrome P450 1A2 (Homo sapiens, UniProt P05177); assay: Inhibition of human recombinant CYP1A2 using phenacetin substrate by LC-MS/MS method; assay type: ADME
T4 sequence (P05177 whole entry): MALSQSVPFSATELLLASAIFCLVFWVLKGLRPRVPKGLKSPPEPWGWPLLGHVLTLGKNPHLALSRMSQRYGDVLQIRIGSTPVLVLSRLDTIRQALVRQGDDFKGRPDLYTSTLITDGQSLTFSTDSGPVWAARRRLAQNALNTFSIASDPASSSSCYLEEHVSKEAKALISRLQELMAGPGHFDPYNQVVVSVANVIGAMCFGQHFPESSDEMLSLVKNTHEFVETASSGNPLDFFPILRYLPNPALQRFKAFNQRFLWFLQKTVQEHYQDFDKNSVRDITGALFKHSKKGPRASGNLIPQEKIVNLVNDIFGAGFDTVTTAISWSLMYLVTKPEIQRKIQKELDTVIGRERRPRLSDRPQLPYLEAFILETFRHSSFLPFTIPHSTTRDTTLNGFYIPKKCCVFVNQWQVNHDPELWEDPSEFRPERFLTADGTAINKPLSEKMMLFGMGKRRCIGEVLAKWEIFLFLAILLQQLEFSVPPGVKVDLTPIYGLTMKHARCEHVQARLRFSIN
How it was run: (§3)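 Compounds tested in duplicate at six concentrations up to 50 μM. Acetonitrile quench at one time point, then LC–MS/MS of probe metabolites. Metabolites were normalized to vehicle controls and IC50 calculated.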

[9] = molecular target: Cytochrome P450 2C9 (Homo sapiens, UniProt P11712); assay: Inhibition of human recombinant CYP2C9 using diclofenac substrate by LC-MS/MS method; assay type: ADME; how it was run: as §3
[10] = molecular target: Cytochrome P450 2C19 (Homo sapiens, UniProt P33261); assay: Inhibition of human recombinant CYP2C19 using smephenytoin substrate by LC-MS/MS method; assay type: ADME; how it was run: as §3
[11] = molecular target: Cytochrome P450 2D6 (Homo sapiens, UniProt P10635); assay: Inhibition of human recombinant CYP2D6 using bufuralol substrate by LC-MS/MS method; assay type: ADME; how it was run: as §3
[12] = molecular target: Cytochrome P450 3A4 (Homo sapiens, UniProt P08684); assay: Inhibition of human recombinant CYP3A4 using midazolam substrate by LC-MS/MS method; assay type: ADME; how it was run: as §3
[13] = molecular target: T5, Cytochrome P450 11B1, mitochondrial (Homo sapiens, UniProt P15538); assay: Inhibition of human CYP11B1 expressed in V79 MZh cells using [14C]-deoxycorticosterone substrate incubated for 6 hrs by HPTLC method; assay type: cell-based, V79MZh; how it was run: as §1
T5 sequence (P15538 whole entry): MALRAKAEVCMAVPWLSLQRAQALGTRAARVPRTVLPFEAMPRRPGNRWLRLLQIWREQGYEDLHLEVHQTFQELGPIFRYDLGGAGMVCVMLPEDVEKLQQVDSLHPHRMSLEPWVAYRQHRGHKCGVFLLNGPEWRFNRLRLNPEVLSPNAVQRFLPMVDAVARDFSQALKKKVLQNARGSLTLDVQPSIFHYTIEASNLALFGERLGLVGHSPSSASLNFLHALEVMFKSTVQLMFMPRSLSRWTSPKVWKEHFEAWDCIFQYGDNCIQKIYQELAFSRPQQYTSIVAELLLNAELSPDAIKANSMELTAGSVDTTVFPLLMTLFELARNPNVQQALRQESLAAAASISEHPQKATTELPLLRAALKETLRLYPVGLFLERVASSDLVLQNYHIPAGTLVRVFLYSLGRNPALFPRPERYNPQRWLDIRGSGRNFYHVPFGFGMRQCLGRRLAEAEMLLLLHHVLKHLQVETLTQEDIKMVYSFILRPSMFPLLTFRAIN

Sequence of Cytochrome P450 2C19 (P33261 whole entry): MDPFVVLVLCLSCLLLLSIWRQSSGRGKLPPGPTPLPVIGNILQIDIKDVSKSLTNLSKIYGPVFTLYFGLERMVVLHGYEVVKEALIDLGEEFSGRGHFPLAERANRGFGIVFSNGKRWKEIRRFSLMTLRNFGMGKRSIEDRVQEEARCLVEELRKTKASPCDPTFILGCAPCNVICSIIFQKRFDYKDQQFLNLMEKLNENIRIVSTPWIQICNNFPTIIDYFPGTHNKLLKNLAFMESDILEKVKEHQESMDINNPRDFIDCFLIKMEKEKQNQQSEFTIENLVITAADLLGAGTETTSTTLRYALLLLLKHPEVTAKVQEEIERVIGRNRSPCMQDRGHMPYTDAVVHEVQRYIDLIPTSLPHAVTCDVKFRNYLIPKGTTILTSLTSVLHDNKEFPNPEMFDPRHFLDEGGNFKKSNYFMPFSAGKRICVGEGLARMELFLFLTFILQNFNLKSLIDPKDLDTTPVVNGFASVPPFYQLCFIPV
Sequence of Cytochrome P450 2C9 (P11712 whole entry): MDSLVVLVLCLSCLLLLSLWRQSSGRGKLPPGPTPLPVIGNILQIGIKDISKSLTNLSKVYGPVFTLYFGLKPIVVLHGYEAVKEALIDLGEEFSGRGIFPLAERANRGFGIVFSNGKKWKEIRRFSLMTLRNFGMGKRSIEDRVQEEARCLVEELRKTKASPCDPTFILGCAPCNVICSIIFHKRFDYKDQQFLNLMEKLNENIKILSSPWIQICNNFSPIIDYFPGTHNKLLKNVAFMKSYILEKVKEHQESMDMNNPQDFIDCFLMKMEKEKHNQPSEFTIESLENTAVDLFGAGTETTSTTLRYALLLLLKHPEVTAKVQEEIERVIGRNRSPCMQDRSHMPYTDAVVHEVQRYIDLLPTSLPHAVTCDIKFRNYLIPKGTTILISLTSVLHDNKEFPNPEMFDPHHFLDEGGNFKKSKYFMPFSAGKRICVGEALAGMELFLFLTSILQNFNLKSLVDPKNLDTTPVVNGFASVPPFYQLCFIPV
Sequence of Cytochrome P450 2D6 (P10635 whole entry): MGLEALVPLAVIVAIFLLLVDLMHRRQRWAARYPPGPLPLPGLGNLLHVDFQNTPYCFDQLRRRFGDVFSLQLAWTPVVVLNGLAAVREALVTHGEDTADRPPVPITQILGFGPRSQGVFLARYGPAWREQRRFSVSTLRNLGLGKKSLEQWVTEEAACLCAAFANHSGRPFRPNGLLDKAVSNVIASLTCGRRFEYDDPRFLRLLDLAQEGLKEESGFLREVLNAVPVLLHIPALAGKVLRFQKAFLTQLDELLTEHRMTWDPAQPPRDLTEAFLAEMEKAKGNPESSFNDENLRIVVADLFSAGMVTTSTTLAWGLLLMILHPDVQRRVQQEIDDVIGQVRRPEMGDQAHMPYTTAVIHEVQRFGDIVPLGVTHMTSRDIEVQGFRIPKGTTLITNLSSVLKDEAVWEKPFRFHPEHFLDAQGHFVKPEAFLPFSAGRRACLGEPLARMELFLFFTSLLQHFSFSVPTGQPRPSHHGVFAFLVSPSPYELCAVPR
Sequence of Cytochrome P450 3A4 (P08684 whole entry): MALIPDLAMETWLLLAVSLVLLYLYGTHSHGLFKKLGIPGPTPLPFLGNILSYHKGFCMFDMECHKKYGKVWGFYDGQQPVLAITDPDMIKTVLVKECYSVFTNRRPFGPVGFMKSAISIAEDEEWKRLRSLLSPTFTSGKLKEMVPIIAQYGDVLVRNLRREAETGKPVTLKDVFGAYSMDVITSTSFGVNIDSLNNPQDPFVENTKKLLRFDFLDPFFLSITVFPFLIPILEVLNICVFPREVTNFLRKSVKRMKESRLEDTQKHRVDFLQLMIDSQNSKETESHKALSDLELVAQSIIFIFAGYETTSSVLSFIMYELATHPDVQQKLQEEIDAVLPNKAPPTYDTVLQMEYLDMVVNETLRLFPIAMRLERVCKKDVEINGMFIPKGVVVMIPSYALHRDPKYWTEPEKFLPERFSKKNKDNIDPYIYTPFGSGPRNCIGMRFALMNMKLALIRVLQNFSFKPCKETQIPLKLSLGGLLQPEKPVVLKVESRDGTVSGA

Row | Compound | Ratio IC50 [1] | IC50 [2] [µM] | IC50 [3] [µM] | IC50 [4] [µM] | IC50 [13] [µM] | other results
1 | Cc1nnc2n1-c1cc(F)c(-c3cccnc3)cc1CC2 | 96 | > 10 | > 10 | – | – | –
2 | Cc1nnc2n1-c1c(F)cc(-c3cncc4ccccc34)cc1CC2 | 49 | > 10 | > 10 | – | – | –
3 | O=C(c1ccccc1)c1nnc2n1-c1c(F)cc(-c3cccnc3)cc1CC2 | – | > 10 | > 10 | 0.708 | > 10 | –
4 | Fc1cc(-c2cccnc2)cc2c1-n1c(nnc1-c1ccccc1)CC2 | – | > 10 | > 10 | > 10 | > 10 | –
5 | Cc1nnc2n1-c1c(F)cc(-c3cccnc3)cc1CC2 | 272 | > 10 | > 10 | – | – | half-life at 1 µM [5]: > 2 h
6 | CC(C)c1nnc2n1-c1c(F)cc(-c3cccnc3)cc1CC2 | – | > 10 | > 10 | > 10 | > 10 | –
7 | Cc1nnc2n1-c1c(F)cc(-c3cncc(-c4ccccc4)c3)cc1CC2 | 60 | > 10 | > 10 | – | – | –
8 | Cc1nnc2n1-c1c(F)cc(-c3cncc(C(F)(F)F)c3)cc1CC2 | 63 | > 10 | > 10 | – | – | –
9 | CC(C)c1nnc2n1-c1cc(F)c(-c3cccnc3)cc1CC2 | – | > 10 | > 10 | > 10 | > 10 | –
10 | CC(=O)c1cncc(-c2cc(F)c3c(c2)CCc2nnc(C)n2-3)c1 | 78 | > 10 | > 10 | – | – | –
11 | Fc1cc(-c2cccnc2)cc2c1-n1c(nnc1-c1ccncc1)CC2 | – | > 10 | > 10 | > 10 | > 10 | –
12 | CCc1nnc2n1-c1cc(F)c(-c3cccnc3)cc1CC2 | – | > 10 | > 10 | 0.979 | > 10 | –
13 | Cc1c(F)cncc1-c1cc(F)c2c(c1)CCc1nncn1-2 | 134 | > 10 | > 10 | 0.0425 | 5.7 | –
14 | Fc1cc2c(cc1-c1cccnc1)CCc1nnc(-c3ccccc3)n1-2 | – | > 10 | > 10 | > 10 | > 10 | –
15 | Cc1nnc2n1-c1c(F)cc(-c3cncc(C#N)c3)cc1CC2 | – | > 10 | > 10 | 1.18 | > 10 | –

Further lines, with some results ahead:

Row | Ratio IC50 [1] | IC50 [2] [µM] | IC50 [3] [µM] | IC50 [4] [µM] | IC50 [13] [µM] | Compound | other results
16 | 94 | > 10 | > 10 | – | – | Fc1cc(-c2cccnc2)cc2c1-n1cnnc1CC2 | –
17 | 89 | > 10 | > 10 | – | – | COc1cncc(-c2cc(F)c3c(c2)CCc2nnc(C)n2-3)c1 | –
18 | 422 | > 10 | > 10 | 0.0042 | – | Cc1ccncc1-c1cc(F)c2c(c1)CCc1nnc(C)n1-2 | half-life at 1 µM [5]: > 2 h; microsomal CLint at 1 µM [6]: 4 µL/min/mg; remaining at 2 h, 1 µM [7]: 80%; IC50 [8]: > 50 µM; IC50 [9]: > 50 µM; IC50 [10]: > 50 µM; IC50 [11]: > 50 µM; IC50 [12]: > 50 µM
19 | 232 | > 10 | > 10 | 0.0195 | 4.52 | Cc1c(F)cncc1-c1cc(F)c2c(c1)CCc1nnc(C)n1-2 | –
20 | 329 | > 10 | > 10 | 0.0897 | – | Cc1nnc2n1-c1c(F)cc(-c3cncc(F)c3)cc1CC2 | half-life at 1 µM [5]: > 2 h; microsomal CLint at 1 µM [6]: 12 µL/min/mg; IC50 [8]: > 50 µM; IC50 [9]: > 50 µM; IC50 [10]: > 50 µM; IC50 [11]: > 50 µM; IC50 [12]: > 50 µM
21 | 32 | > 10 | > 10 | – | – | Fc1cc2c(cc1-c1cccnc1)CCc1nncn1-2 | –
22 | – | > 10 | > 10 | 0.542 | > 10 | CCc1nnc2n1-c1c(F)cc(-c3cccnc3)cc1CC2 | –
23 | – | > 10 | > 10 | > 10 | > 10 | Fc1cc2c(cc1-c1cccnc1)CCc1nnc(-c3ccncc3)n1-2 | –
24 | – | > 10 | > 10 | 4.35 | > 10 | Fc1cc2c(cc1-c1cccnc1)CCc1nnc(Cc3ccccc3)n1-2 | –
25 | 138 | > 10 | > 10 | – | – | Cc1nnc2n1-c1c(F)cc(-c3cncc(C(C)O)c3)cc1CC2 (configuration not stated) | –
26 | – | > 10 | > 10 | 0.335 | > 10 | Fc1cncc(-c2cc(F)c3c(c2)CCc2nncn2-3)c1 | –

— ChEMBL document CHEMBL3414516, “Novel pyridyl substituted 4,5-dihydro-[1,2,4]triazolo[4,3-a]quinolines as potent and selective aldosterone synthase inhibitors with improved in vitro metabolic stability” (J Med Chem, 2015)
